Series [1] in a line: Cytotoxicity index, IC50 for J774.1 macrophages over IC50 for Leishmania major promastigotes. To be noted: mouse; for selectivity ratio: J774.1 macrophages, read-out: Ratio IC50. The gist of the method:
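Index is J774.1 IC50 divided by promastigote IC50, with both assays run in parallel. Promastigotes were incubated 24 h at 26°C with rising concentrations, and J774.1 cells 24 h at 37°C. Alamar Blue was then added. OD at 540/630 nm was read, and IC50 was interpolated linearly from the 48 h readings, with drug-free wells set as 100% growth.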

The species entered for series [2] is Mus musculus. The series is described as follows: Cytotoxicity against BALB/c mouse peritoneal macrophages by Alamar blue method. It is filed as functional. Put shortly: (§1)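 J774.1 cells, BALB/c peritoneal exudate cells (erythrocytes lysed in 10 mM NH4Cl), or BMDC (day-10 nonadherent cells from GM-CSF 200 U/ml cultures) were plated at 2 × 10^6 cells/ml in complete RPMI without phenol red. Cells were exposed to increasing concentrations for 24 h at 37°C in 5% CO2, then Alamar Blue was added. IC50 was taken by linear interpolation from the 48 h OD. Duplicate wells, at least two experiments.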

For a further series, the system named is Leishmania major. In words: Cytotoxicity against cloned virulent Leishmania major promastigotes MHOM/IL/81/FE/BN1 after 48 hrs. It counts as organism-based. The gist of the method: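 L. major promastigotes grown on blood agar at 26°C, 5% CO2, then washed in PBS and suspended at 1 × 10^8 cells/ml in complete Click RPMI 1640 (10% FCS, glutamine, HEPES pH 7.2, antibiotics, 2-mercaptoethanol), no phenol red. Exposed to increasing compound concentrations 24 h at 26°C, then Alamar Blue added. OD read 540/630 nm; 48 h OD versus untreated (100% growth) gave IC50 by linear interpolation. Duplicate wells, ≥2 experiments; DMSO ≤1% final.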

Series [3] is filed under the species Mus musculus. The series is described as follows: Cytotoxicity against J774.1 macrophages after 48 hrs. The settings on record: J774.1, 48 h. Put shortly: as §1
In the next series the test system is NIH3T3. In words: Cytotoxicity against mouse embryo NIH3T3 cells by Alamar blue method. It is filed as cell-based. The gist of the method: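 NIH 3T3 fibroblasts were grown on gelatin and suspended at 2 × 10^6 cells/ml in DMEM. They were exposed to rising compound concentrations for 24 h at 37°C in 5% CO2, then Alamar Blue was added. IC50 was derived by linear interpolation of the 48 h OD. Duplicate wells per concentration; at least two experiments.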

The nature of series [4]: Cytotoxicity against BALB/c mouse bone-marrow derived dendritic cells by Alamar blue method. It is filed as cell-based. To be noted: Dendritic cell. The gist of the method: as §1
(In general: Resazurin is reduced to fluorescent resorufin, in cell work by metabolically active cells.)

The structures appear in SMILES notation.

In the case of `COc1cc(OC)c2c(C)[n+](-c3cccc4ccccc34)c(C)cc2c1.[O-][Cl+3]([O-])([O-])[O-]`, in series [1], the selectivity ratio was determined as 3.48. Further, the 50% inhibitory concentration (IC50) in the series filed under Mus musculus [2] was 15.5 µM; in the series with Leishmania major it was 2.91 µM; in the series listed under Mus musculus [3] it was 10.2 µM; in the series with NIH3T3 it was 15 µM; in series [4], 27.4 µM.

Turning to `COc1cc(OC)c2c(C)[n+](-c3ccccc3)c(C)cc2c1.[Cl-]`, in series [1], the “Ratio IC50” value is below 1. For the same compound, the IC50 with Leishmania major worked out at 47 µM; in the series filed under Mus musculus [3], 43.7 µM.

`COc1cc(OC)c(-c2ccc(OC)c3c(OC)cc(C)cc23)c2c1C(C)=N[C@@H](C)C2` [ANCISTROEALAINE A]: the IC50 in the series on Leishmania major and in the series filed under Mus musculus [3] was above 100 µM in each case.

As to `COc1cc(OC)c2c(C)[n+](-c3ccccc3)c(C)cc2c1.[O-][Cl+3]([O-])([O-])[O-]`, the selectivity ratio in series [1] was determined as 1.47. The IC50 in the series on Leishmania major was 26.6 µM; in the series filed under Mus musculus [3] it was 39.2 µM.

With `COc1cc(C)c(-c2ccc3cc(C)nc(C)c3c2O)c2cccc(O)c12` [ENT-DIONCOPHYLLEINE A], the IC50 in the series with Leishmania major is 32.3 µM.

On to `COc1cc2c(c(OC)c1)C(C)=[N+](c1ccc3cc(C)cc(OC)c3c1O)[C@@H](C)C2` [ANCISTROCLADINIUM B], for which the selectivity ratio in series [1] is 9.04. The IC50 is 16.9 µM in the series filed under Mus musculus [2]; 1.24 µM in the series on Leishmania major; 11.2 µM in the series filed under Mus musculus [3]; 10.6 µM in the series on NIH3T3; 20.1 µM in series [4].

Take `COc1cc2c(c(OC)c1)C(C)=[N+](c1ccc(OC)c3c(OC)cc(C)cc13)[C@@H](C)C2` [ANCISANCISTROCLADINIUM A]: in series [1], the selectivity ratio was 6.48. Also, the IC50 in the series filed under Mus musculus [2] worked out at 41.7 µM; in the series on Leishmania major it was 4.9 µM; in the series listed under Mus musculus [3], 31.8 µM; in series [4] it was 36 µM.

As to `COc1cc(CO)c(-c2ccc3c(c2O)[C@@H](C)N[C@H](C)C3)c2cccc(O)c12` [DIONCOPELTINE A], the IC50 in the series with Leishmania major and in the series filed under Mus musculus [3] was above 100 µM each time.

On to `COc1cccc2c(-c3ccc4c(c3O)[C@@H](C)N[C@H](C)C4)c(C)cc(OC)c12` [DIONCOPHYLLINE A], for which the IC50 with Leishmania major was found to be 47 µM.

Turning to `COc1c2c(cc(O)c1-c1c(C)cc3cccc(OC)c3c1O)C[C@H](C)N=C2C` [ANCISTROHEYNINE B], the selectivity ratio in series [1] was below 1. The results for the IC50 in the series on Leishmania major and in the series listed under Mus musculus [3] were 33 µM and 29.9 µM, respectively.

Turning to `COc1cc2c(c(OC)c1-c1c(C)cc3cccc(OC)c3c1O)C(C)=N[C@@H](C)C2` [ANCISTROCLADIDINE], the IC50 with Leishmania major and in the series listed under Mus musculus [3] was above 100 µM each time.

For the compound `COc1cc(C)c(-c2ccc(O)c3c2C[C@@H](C)N[C@@H]3C)c2cccc(O)c12` [DIONCOPHYLLINE C], the selectivity ratio in series [1] is below 1. Further, the IC50 in the series on Leishmania major was 36.5 µM; in the series listed under Mus musculus [3] it was 32.8 µM.

As to `COc1ccc(-c2ccc3cc(C)nc(C)c3c2O)c2cc(C)cc(OC)c12` [DIONCOPHYLLEINE D], the IC50 with Leishmania major and in the series filed under Mus musculus [3] was above 100 µM each time.

Broadly, the IC50 is the concentration at which inhibition is half-maximal. A higher IC50 goes with lower potency.
